According to ChEMBL document CHEMBL4823260, “From High-Throughput Screening to Target Validation: Benzo[d]isothiazoles as Potent and Selective Agonists of Human Transient Receptor Potential Cation Channel Subfamily M Member 5 Possessing In Vivo Gastrointestinal Prokinetic Activity in Rodents” (J Med Chem, 2021):
Converted amounts (≈) assume the structure as drawn.

Assays:
[1] = biological target: Transient receptor potential cation channel subfamily A member 1 (Homo sapiens, UniProt O75762); assay: Agonist activity at human TRPA1 expressed in HEK cells assessed as increase in menthol-induced intracellular calcium level incubated for 2 hrs by FLIPR assay; format: cell-based
Summary of the method: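 HEK cells stably expressing hTRPA1, plated at 20,000/well 24 h ahead, loaded with calcium-6 dye plus 2.5 mM probenecid for 2 h at 37 °C. First FLIPR addition: 11-point 1:3 concentration series, read for 5 min, scaled to (−)menthol 1 mM final (100% control); pEC50 fitted. Final DMSO 0.5%; run at 37 °C.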

[2] = biological target: Transient receptor potential cation channel subfamily V member 4 (Homo sapiens, UniProt Q9HBA0); assay: Agonist activity at human TRPV4 expressed in HEK cells assessed as increase in GSK1016790A-induced intracellular calcium level measured after 1 hr by FLIPR assay; format: cell-based
[3] = biological target: Transient receptor potential cation channel subfamily V member 1 (Homo sapiens, UniProt Q8NER1); assay: Agonist activity at human TRPV1 expressed in CHO cells assessed as increase in capsaicin-induced intracellular calcium level measured after 1 hr by FLIPR assay; format: cell-based
Summary of the method: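 CHO cells stably expressing hTRPV1, plated at 10,000/well 24 h before the assay. Loaded with calcium-6 dye plus 2.5 mM probenecid for 1 h at 37 °C and 1 h at rt. FLIPR dual-addition protocol; agonist potency derived as pEC50.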

[4] = biological target: Transient receptor potential cation channel subfamily M member 8 (Homo sapiens, UniProt Q7Z2W7); assay: Agonist activity at human TRPM8 expressed in HEK cells assessed as increase in menthol-induced intracellular calcium level measured after 1 hr by FLIPR assay; format: cell-based
Summary of the method: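 HEK cells with stable hTRPM8, 20,000/well on poly-D-lysine plates 24 h ahead. Loaded with calcium-6 dye and 2.5 mM probenecid, 1 h at 37 °C then 1 h at rt. First-addition calcium rise scaled to (−)menthol 100 μM final (100% control); pEC50 derived from the concentration–response. Final DMSO 0.5%; assay at rt.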

[5] = Efflux ratio of apparent permeability across basolateral to apical over apical to basolateral membrane in human Caco-2 cells incubated for 30 mins by LC-MS/MS analysis; format: ADME, cell-based
[6] = Apparent permeability across apical to basolateral membrane in human Caco-2 cells incubated for 30 mins by LC-MS/MS analysis; format: ADME, cell-based
[7] = biological target: T1, Transient receptor potential cation channel subfamily M member 5 (Homo sapiens, UniProt Q9NZQ8); assay: Agonist activity at human TRPM5 expressed in CHO-K1 cells maintained at 80 mV final holding potential by syncroPatch assay; format: cell-based
T1 sequence (Q9NZQ8 whole entry): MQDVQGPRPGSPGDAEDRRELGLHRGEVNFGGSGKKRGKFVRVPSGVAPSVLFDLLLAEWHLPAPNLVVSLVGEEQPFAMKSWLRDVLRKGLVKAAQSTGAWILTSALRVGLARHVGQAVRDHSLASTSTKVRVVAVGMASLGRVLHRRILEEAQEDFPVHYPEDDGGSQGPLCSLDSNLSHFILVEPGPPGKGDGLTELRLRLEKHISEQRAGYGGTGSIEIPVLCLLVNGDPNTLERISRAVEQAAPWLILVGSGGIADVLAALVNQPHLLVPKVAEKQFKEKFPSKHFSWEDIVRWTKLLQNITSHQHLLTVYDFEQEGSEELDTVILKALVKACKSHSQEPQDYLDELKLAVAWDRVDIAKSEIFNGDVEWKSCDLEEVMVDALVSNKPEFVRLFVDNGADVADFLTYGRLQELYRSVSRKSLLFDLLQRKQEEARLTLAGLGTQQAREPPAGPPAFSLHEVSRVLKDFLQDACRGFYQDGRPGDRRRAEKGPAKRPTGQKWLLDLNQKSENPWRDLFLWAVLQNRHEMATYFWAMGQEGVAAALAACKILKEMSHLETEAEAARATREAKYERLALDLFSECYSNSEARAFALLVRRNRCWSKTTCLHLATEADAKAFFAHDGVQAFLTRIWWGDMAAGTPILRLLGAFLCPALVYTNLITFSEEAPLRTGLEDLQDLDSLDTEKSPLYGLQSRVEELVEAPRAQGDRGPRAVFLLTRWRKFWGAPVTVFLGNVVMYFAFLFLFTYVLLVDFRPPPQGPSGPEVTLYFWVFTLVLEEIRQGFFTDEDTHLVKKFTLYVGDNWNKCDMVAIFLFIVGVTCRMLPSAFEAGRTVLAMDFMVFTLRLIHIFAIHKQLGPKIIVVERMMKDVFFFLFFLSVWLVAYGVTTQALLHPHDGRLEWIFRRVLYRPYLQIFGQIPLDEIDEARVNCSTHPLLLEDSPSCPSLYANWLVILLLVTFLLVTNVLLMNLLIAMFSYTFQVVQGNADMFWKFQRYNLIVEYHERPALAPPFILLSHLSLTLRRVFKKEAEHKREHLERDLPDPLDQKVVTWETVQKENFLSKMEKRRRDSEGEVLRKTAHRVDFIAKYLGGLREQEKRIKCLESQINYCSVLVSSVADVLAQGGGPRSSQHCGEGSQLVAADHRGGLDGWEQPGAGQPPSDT
Summary of the method: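 SyncroPatch 384 whole-cell recording at rt on CHO-K1 cells stably expressing human or mouse TRPM5. Intracellular solution had 2 mM Na-ATP and 5 μM free Ca2+. Cumulative doses 0.03–31.6 μM in 0.5% DMSO, 150 s each after 180 s vehicle. Current measured at the end of the +80 mV step, normalized to vehicle; pEC50 is the mean of ≥2 independent experiments.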

[8] = Intrinsic clearance in human liver microsomes assessed per mg protein incubated up to 30 mins in presence of NADPH by LC-MS/MS analysis; format: ADME, Microsome
[9] = Intrinsic clearance in mouse liver microsomes assessed per mg protein incubated up to 30 mins in presence of NADPH by LC-MS/MS analysis; format: ADME, Microsome
[10] = Solubility of the compound in phospahte-buffered saline buffer at pH 7.4 incubated for 2 hrs by HPLC/UV analysis; format: physicochemical; conditions: phosphate-buffered saline
[11] = Protein binding in human plasma assessed as unbound fraction measured after 5 hrs by equilibrium dialysis based HPLC/UPLC-MS/MS analysis; format: ADME, cell-free
[12] = biological target: Transient receptor potential cation channel subfamily M member 4 (Homo sapiens, UniProt Q8TD43); assay: Agonist activity at human TRPM4 expressed in CHO cells assessed as change in membrane potential by FLIPR assay
Chain of Transient receptor potential cation channel subfamily M member 4 (Q8TD43 whole entry): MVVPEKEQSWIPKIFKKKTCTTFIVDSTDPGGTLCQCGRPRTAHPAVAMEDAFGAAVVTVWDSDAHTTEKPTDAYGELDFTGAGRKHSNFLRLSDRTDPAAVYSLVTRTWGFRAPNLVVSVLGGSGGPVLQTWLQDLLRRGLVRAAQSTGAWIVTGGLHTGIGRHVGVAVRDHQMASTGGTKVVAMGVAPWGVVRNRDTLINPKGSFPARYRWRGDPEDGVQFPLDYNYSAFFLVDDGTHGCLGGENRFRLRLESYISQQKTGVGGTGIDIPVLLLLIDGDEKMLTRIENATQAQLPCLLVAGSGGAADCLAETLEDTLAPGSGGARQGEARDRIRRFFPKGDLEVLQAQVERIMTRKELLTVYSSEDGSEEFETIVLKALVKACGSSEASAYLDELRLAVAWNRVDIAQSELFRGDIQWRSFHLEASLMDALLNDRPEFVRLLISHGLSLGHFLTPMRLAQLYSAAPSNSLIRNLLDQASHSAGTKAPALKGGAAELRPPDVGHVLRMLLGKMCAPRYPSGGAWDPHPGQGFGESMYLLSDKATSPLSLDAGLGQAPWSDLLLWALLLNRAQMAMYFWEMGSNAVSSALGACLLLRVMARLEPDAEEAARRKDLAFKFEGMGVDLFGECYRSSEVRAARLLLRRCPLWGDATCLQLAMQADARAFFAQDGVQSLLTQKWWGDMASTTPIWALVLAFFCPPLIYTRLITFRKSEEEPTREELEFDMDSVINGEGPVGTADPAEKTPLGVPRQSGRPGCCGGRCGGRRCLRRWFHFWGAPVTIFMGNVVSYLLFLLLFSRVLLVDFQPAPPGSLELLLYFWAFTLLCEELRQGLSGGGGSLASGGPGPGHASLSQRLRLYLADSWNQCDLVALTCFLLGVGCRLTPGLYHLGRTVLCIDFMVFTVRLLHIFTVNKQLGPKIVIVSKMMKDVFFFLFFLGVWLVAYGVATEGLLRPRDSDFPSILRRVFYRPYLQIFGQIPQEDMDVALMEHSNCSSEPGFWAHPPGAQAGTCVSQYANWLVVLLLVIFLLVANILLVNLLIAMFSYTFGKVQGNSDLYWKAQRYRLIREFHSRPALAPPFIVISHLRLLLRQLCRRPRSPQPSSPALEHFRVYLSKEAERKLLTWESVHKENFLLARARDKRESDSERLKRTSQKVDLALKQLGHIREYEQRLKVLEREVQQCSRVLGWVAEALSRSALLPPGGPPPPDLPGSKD

Chain of Transient receptor potential cation channel subfamily V member 4 (Q9HBA0 whole entry): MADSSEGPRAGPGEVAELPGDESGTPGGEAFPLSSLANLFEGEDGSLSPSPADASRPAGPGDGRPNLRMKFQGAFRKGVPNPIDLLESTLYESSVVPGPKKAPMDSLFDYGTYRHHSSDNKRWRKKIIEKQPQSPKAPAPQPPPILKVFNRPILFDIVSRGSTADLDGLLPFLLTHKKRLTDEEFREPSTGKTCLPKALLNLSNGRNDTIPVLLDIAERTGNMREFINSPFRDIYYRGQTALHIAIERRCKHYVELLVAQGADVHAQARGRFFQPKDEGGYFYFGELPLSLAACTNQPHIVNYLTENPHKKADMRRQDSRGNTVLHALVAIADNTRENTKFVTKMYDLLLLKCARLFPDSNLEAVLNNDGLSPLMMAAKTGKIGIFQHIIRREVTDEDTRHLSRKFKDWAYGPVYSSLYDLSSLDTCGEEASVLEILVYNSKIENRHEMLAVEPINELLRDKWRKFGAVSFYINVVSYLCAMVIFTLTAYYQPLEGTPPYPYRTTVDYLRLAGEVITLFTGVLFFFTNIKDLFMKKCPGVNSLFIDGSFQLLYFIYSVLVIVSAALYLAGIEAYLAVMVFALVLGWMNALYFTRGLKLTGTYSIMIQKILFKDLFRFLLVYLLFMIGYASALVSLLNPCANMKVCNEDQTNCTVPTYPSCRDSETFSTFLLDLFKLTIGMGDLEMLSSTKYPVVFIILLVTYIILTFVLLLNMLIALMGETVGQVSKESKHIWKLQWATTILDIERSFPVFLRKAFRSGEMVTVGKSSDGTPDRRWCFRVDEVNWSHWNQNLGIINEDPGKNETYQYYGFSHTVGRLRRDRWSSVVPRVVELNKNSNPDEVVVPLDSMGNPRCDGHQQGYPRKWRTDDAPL
Chain of Transient receptor potential cation channel subfamily V member 1 (Q8NER1 whole entry): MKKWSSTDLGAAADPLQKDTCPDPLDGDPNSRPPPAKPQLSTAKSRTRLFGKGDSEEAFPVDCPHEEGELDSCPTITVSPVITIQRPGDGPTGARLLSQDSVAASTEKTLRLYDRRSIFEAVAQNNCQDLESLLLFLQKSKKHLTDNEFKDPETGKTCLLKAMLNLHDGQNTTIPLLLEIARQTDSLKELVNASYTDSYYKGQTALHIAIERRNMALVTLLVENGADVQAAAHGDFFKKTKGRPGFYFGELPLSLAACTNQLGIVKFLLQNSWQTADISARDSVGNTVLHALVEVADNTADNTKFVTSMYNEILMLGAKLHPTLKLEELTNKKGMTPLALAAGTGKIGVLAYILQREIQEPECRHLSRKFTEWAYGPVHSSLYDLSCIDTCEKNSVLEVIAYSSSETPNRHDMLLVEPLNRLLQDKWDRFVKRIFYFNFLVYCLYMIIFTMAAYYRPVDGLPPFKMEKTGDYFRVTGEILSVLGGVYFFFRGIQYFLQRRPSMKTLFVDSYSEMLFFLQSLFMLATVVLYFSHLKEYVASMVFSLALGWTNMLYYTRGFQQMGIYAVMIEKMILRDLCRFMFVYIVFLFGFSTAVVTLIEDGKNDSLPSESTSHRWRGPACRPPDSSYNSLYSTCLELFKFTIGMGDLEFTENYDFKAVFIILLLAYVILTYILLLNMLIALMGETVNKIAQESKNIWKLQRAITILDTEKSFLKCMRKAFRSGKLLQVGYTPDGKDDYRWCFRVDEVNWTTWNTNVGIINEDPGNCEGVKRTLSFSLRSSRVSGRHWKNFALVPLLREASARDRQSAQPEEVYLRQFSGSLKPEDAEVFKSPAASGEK
Chain of Transient receptor potential cation channel subfamily M member 8 (Q7Z2W7 whole entry): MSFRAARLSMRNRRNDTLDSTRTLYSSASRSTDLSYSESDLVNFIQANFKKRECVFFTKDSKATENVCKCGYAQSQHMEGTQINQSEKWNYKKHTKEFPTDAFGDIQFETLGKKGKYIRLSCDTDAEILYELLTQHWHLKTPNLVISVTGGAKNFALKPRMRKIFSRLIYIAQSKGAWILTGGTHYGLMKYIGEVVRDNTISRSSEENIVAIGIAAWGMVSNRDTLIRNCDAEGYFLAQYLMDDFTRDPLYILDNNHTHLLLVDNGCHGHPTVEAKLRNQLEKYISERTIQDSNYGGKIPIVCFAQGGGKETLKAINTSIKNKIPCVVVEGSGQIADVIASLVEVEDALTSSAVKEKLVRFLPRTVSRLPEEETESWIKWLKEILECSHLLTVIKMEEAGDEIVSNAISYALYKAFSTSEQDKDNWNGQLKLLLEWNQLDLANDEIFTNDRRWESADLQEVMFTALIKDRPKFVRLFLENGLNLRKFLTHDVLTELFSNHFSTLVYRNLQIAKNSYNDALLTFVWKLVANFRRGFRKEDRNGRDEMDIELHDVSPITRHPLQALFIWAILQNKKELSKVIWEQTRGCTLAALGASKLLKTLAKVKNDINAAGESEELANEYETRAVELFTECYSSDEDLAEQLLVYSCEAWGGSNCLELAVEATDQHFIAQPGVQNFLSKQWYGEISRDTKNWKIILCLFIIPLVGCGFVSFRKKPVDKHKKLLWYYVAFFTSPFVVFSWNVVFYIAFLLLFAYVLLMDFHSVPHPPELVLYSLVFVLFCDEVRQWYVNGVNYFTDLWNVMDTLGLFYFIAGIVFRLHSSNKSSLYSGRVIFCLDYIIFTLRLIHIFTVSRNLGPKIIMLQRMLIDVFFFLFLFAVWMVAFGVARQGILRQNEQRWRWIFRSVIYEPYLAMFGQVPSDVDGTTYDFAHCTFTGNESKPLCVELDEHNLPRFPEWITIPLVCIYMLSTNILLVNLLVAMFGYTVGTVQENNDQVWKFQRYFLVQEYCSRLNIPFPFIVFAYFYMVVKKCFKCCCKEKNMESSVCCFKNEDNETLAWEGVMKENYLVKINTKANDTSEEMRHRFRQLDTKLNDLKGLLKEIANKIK

EC50 [1]	EC50 [2]	EC50 [3]	EC50 [4]	efflux ratio at 0.5 h [5]	Papp A→B at 0.5 h [6]	EC50 [7]	microsomal CLint [8]	microsomal CLint [9]	solubility at 2 h [10]	fraction unbound at 5 h [11]	Structure (SMILES)	EC50 [12]
3.16 µM	> 15.8 µM	> 15.8 µM	> 15.8 µM	0.97	12.6 ×10⁻⁶ cm/s	0.0891 µM	193 µL/min/mg	462 µL/min/mg	50 µM (≈ 14.1 µg/mL)	< 0.01	Clc1cnc(CNc2ccc3sncc3c2)s1	> 63.1 µM
3.16 µM	> 15.8 µM	> 15.8 µM	> 15.8 µM	1.6	4.1 ×10⁻⁶ cm/s	0.00794 µM	172 µL/min/mg	520 µL/min/mg	30 µM (≈ 9.49 µg/mL)	< 0.01	Clc1cnc(CNc2cc3sncc3cc2Cl)s1	3.16 µM
6.31 µM	> 15.8 µM	> 15.8 µM	> 15.8 µM	1.08	10.7 ×10⁻⁶ cm/s	0.0437 µM	146 µL/min/mg	164 µL/min/mg	511 µM (≈ 144 µg/mL)	< 0.01	Clc1cnc(CNc2ccc3cnsc3c2)s1	> 63.1 µM
